The values that follow come from ChEMBL document CHEMBL1137088, “Distamycin analogues with enhanced lipophilicity: synthesis and antimicrobial activity” (2004).

Molecules are shown by their SMILES. ≈ marks a conversion by molar mass, not a printed value. Where “and” joins values, the source holds several entries; their conditions need not be identical. Identical values can stand only once. Calls of active or inactive are those of the source. No cut-off for these calls is given here.

Test system in one assay: not listed separately
Put plainly: Antibacterial activity against Proteus vulgaris NCTC 4175 strain; na = not active.
Conditions: not given
It counts as functional.
For orientation: MIC means the least concentration at which growth counts as inhibited. For `CC(C)CCn1cc(NC(=O)c2cc(NC=O)cn2C)cc1C(=O)Nc1cc(C(=O)NCCCN2CCOCC2)n(C)c1`, the MIC result is “inactive”.

On to `CC(=O)Nc1cc(C(=O)Nc2cc(C(=O)Nc3cc(C(=O)NCCCN4CCOCC4)n(C)c3)n(CCC(C)C)c2)n(C)c1`, for which the MIC entry is “inactive”.

As for `Cc1oc(CNC(=O)c2cc(NC(=O)c3cc(NC=O)cn3C)cn2C)nc1C(=O)NCCCN(C)C`, the MIC entry was “inactive”.

As to `CC(=O)Nc1cc(C(=O)Nc2cc(C(=O)Nc3cc(C(=O)NCCCN(C)C)n(C)c3)n(C(C)C)c2)n(C)c1`, the MIC entry is “inactive”.

The next assay concerns Klebsiella aerogenes. Description: Antibacterial activity against Klebsiella aerogenes WRL CN 345 strain; na = not active. It counts as functional, organism-based.
Conditions: not given
On to `CC(C)CCn1cc(NC(=O)c2cc(NC=O)cn2C)cc1C(=O)Nc1cc(C(=O)NCCCN2CCOCC2)n(C)c1`, for which the MIC result is “inactive”.

Turning to `CC(=O)Nc1cc(C(=O)Nc2cc(C(=O)Nc3cc(C(=O)NCCCN4CCOCC4)n(C)c3)n(CCC(C)C)c2)n(C)c1`, the MIC result is “inactive”.

For `Cc1oc(CNC(=O)c2cc(NC(=O)c3cc(NC=O)cn3C)cn2C)nc1C(=O)NCCCN(C)C`, the MIC result was “inactive”.

The test system of the next assay is Staphylococcus aureus. Put plainly: Antibacterial activity against MRSA PHLS M1 strain; na = not active. It counts as functional, organism-based.
Conditions: not given
As for `CC(=O)Nc1cc(C(=O)Nc2cc(C(=O)Nc3cc(C(=O)NCCCN4CCOCC4)n(C)c3)n(CCC(C)C)c2)n(C)c1`, the MIC result is “inactive”.

For `CC(=O)Nc1cc(C(=O)Nc2cc(C(=O)Nc3cc(C(=O)NCCCN(C)C)n(C)c3)n(C(C)C)c2)n(C)c1`, the MIC result is “inactive”.

In a further assay the test system is Aspergillus nidulans. Description: Antifungal activity against Aspergillus nidulans CABI 0160037 strain; na = not active. It counts as functional.
Conditions: not given
Regarding `CC(C)CCn1cc(NC(=O)c2cc(NC=O)cn2C)cc1C(=O)Nc1cc(C(=O)NCCCN2CCOCC2)n(C)c1`, the MIC entry is “inactive”.

`CC(=O)Nc1cc(C(=O)Nc2cc(C(=O)Nc3cc(C(=O)NCCCN4CCOCC4)n(C)c3)n(CCC(C)C)c2)n(C)c1`: the MIC result is “inactive”.

Turning to `CC(=O)Nc1cc(C(=O)Nc2cc(C(=O)Nc3cc(C(=O)NCCCN(C)C)n(C)c3)n(C(C)C)c2)n(C)c1`, the MIC entry is “inactive”.

For another assay, the system named is Enterococcus faecalis. Description: Antibacterial activity against Streptococcus faecalis NCTC 775 strain; na = not active. It counts as functional, organism-based.
Conditions: not given
Consider `CC(C)CCn1cc(NC(=O)c2cc(NC=O)cn2C)cc1C(=O)Nc1cc(C(=O)NCCCN2CCOCC2)n(C)c1`, for which the MIC entry is “inactive”.

`CC(=O)Nc1cc(C(=O)Nc2cc(C(=O)Nc3cc(C(=O)NCCCN4CCOCC4)n(C)c3)n(CCC(C)C)c2)n(C)c1`: the MIC entry was “inactive”.

On to `Cc1oc(CNC(=O)c2cc(NC(=O)c3cc(NC=O)cn3C)cn2C)nc1C(=O)NCCCN(C)C`, for which the MIC result is “inactive”.

Regarding `CC(=O)Nc1cc(C(=O)Nc2cc(C(=O)Nc3cc(C(=O)NCCCN(C)C)n(C)c3)n(C(C)C)c2)n(C)c1`, the MIC entry was “inactive”.

Another assay has as its system Enterococcus faecalis. Description: Antibacterial activity against Streptococcus faecalis NCTC 775 strain. It counts as functional.
Conditions: not given
Turning to `CC(=O)Nc1cc(C(=O)Nc2cc(C(=O)Nc3cc(C(=O)NCCCN(C)C)n(C)c3)n(C(C)C)c2)n(C)c1`, inhibition of growth (MIC) required 73.5 µM (≈ 39.6 µg/mL).

In a further assay the test system is Escherichia coli. Put plainly: Antibacterial activity against Escherichia coli NCTC 9001 strain. It counts as functional, organism-based.
Conditions: not given
Take `CC(C)CCn1cc(NC(=O)c2cc(NC=O)cn2C)cc1C(=O)Nc1cc(C(=O)NCCCN2CCOCC2)n(C)c1`: the MIC result is “inactive”.

On to `CC(=O)Nc1cc(C(=O)Nc2cc(C(=O)Nc3cc(C(=O)NCCCN4CCOCC4)n(C)c3)n(CCC(C)C)c2)n(C)c1`, for which the MIC result is “inactive”.

In the case of `Cc1oc(CNC(=O)c2cc(NC(=O)c3cc(NC=O)cn3C)cn2C)nc1C(=O)NCCCN(C)C`, the MIC result is “inactive”.

Turning to `CC(=O)Nc1cc(C(=O)Nc2cc(C(=O)Nc3cc(C(=O)NCCCN(C)C)n(C)c3)n(C(C)C)c2)n(C)c1`, the MIC entry is “inactive”.

The next assay deals with Mycolicibacterium fortuitum. Description: Antibacterial activity against Mycobacterium fortuitum NCTC 10394 strain; na = not active. It counts as functional, organism-based.
Conditions: not given
For the compound `CC(C)CCn1cc(NC(=O)c2cc(NC=O)cn2C)cc1C(=O)Nc1cc(C(=O)NCCCN2CCOCC2)n(C)c1`, the MIC result was “inactive”.

For the compound `Cc1oc(CNC(=O)c2cc(NC(=O)c3cc(NC=O)cn3C)cn2C)nc1C(=O)NCCCN(C)C`, the MIC entry is “inactive”.

As for `CC(=O)Nc1cc(C(=O)Nc2cc(C(=O)Nc3cc(C(=O)NCCCN(C)C)n(C)c3)n(C(C)C)c2)n(C)c1`, the MIC result is “inactive”.

The next assay deals with Mycolicibacterium fortuitum. Put plainly: Antibacterial activity against Mycobacterium fortuitum NCTC 10394 strain.
Conditions: not given
It counts as functional.
As for `CC(=O)Nc1cc(C(=O)Nc2cc(C(=O)Nc3cc(C(=O)NCCCN4CCOCC4)n(C)c3)n(CCC(C)C)c2)n(C)c1`, the MIC was found to be 140 µM (≈ 85.2 µg/mL).

`CC(=O)Nc1cc(C(=O)Nc2cc(C(=O)Nc3cc(C(=O)NCCCN(C)C)n(C)c3)n(C(C)C)c2)n(C)c1` displayed an MIC of 147 µM (≈ 79.2 µg/mL).

In the next assay the test system is Staphylococcus aureus. Description: Antibacterial activity against Staphylococcus aureus NCTC 6571 strain; na = not active. It counts as functional, organism-based.
Conditions: not given
As to `CC(C)CCn1cc(NC(=O)c2cc(NC=O)cn2C)cc1C(=O)Nc1cc(C(=O)NCCCN2CCOCC2)n(C)c1`, the MIC result is “inactive”.

`CC(=O)Nc1cc(C(=O)Nc2cc(C(=O)Nc3cc(C(=O)NCCCN4CCOCC4)n(C)c3)n(CCC(C)C)c2)n(C)c1`: the MIC entry is “inactive”.

Regarding `Cc1oc(CNC(=O)c2cc(NC(=O)c3cc(NC=O)cn3C)cn2C)nc1C(=O)NCCCN(C)C`, the MIC entry is “inactive”.

As to `CC(=O)Nc1cc(C(=O)Nc2cc(C(=O)Nc3cc(C(=O)NCCCN(C)C)n(C)c3)n(C(C)C)c2)n(C)c1`, the MIC result is “inactive”.

For a further assay, the system named is Aspergillus niger. Description: Antifungal activity against Aspergillus niger IMI17454 strain; na = not active. It counts as functional.
Conditions: not given
Take `CC(=O)Nc1cc(C(=O)Nc2cc(C(=O)Nc3cc(C(=O)NCCCN4CCOCC4)n(C)c3)n(CCC(C)C)c2)n(C)c1`: the MIC entry was “inactive”.

The subject of another assay is Enterobacter cloacae. Description: Antibacterial activity against Enterobacter cloacae NCTC 10005 strain. It counts as functional, organism-based.
Conditions: not given
With `CC(C)CCn1cc(NC(=O)c2cc(NC=O)cn2C)cc1C(=O)Nc1cc(C(=O)NCCCN2CCOCC2)n(C)c1`, the MIC entry is “inactive”.

Turning to `CC(=O)Nc1cc(C(=O)Nc2cc(C(=O)Nc3cc(C(=O)NCCCN4CCOCC4)n(C)c3)n(CCC(C)C)c2)n(C)c1`, the MIC result was “inactive”.

Regarding `CC(=O)Nc1cc(C(=O)Nc2cc(C(=O)Nc3cc(C(=O)NCCCN(C)C)n(C)c3)n(C(C)C)c2)n(C)c1`, the MIC result was “inactive”.

A further assay deals with Aspergillus nidulans. Description: Antifungal activity against Aspergillus nidulans CABI 0160037 strain. It counts as functional.
Conditions: not given
`Cc1oc(CNC(=O)c2cc(NC(=O)c3cc(NC=O)cn3C)cn2C)nc1C(=O)NCCCN(C)C`: the MIC is 160 µM (not active) (≈ 82 µg/mL).

Test system in a further assay: not listed separately
Put plainly: Antifungal activity against Candida albicans NCPF 3179 strain; na = not active. It counts as functional.
Conditions: not given
Consider `CC(C)CCn1cc(NC(=O)c2cc(NC=O)cn2C)cc1C(=O)Nc1cc(C(=O)NCCCN2CCOCC2)n(C)c1`, for which the MIC result is “inactive”.

For `CC(=O)Nc1cc(C(=O)Nc2cc(C(=O)Nc3cc(C(=O)NCCCN4CCOCC4)n(C)c3)n(CCC(C)C)c2)n(C)c1`, the MIC entry was “inactive”.

Consider `Cc1oc(CNC(=O)c2cc(NC(=O)c3cc(NC=O)cn3C)cn2C)nc1C(=O)NCCCN(C)C`, for which the MIC result is “inactive”.

The next assay deals with Candida albicans. Description: Antifungal activity against Candida albicans NCPF 3179 strain. It counts as functional.
Conditions: not given
As to `CC(=O)Nc1cc(C(=O)Nc2cc(C(=O)Nc3cc(C(=O)NCCCN(C)C)n(C)c3)n(C(C)C)c2)n(C)c1`, the MIC turned out to be 147 µM (≈ 79.2 µg/mL).

The same assay, now with this note: Candida albicans; read-out: MIC.
For `CC(=O)Nc1cc(C(=O)Nc2cc(C(=O)Nc3cc(C(=O)NCCCN(C)C)n(C)c3)n(C(C)C)c2)n(C)c1`, the MIC is 153 µM (≈ 82.4 µg/mL).

A further assay deals with Staphylococcus aureus. Put plainly: Antibacterial activity against methicillin-resistant Staphylococcus aureus (MRSA) PHLS M1 strain.
Conditions: not given
It counts as functional. A digest of the protocol: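 Read-out is the minimum inhibitory concentration, reported in µM. Amoxycillin is tested alongside as the reference antibiotic.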
For the compound `CC(C)CCn1cc(NC(=O)c2cc(NC=O)cn2C)cc1C(=O)Nc1cc(C(=O)NCCCN2CCOCC2)n(C)c1`, 70.6 µM (≈ 42 µg/mL) was the least that counted as inhibitory (MIC).

`Cc1oc(CNC(=O)c2cc(NC(=O)c3cc(NC=O)cn3C)cn2C)nc1C(=O)NCCCN(C)C`: the MIC is 160 µM (not active) (≈ 82 µg/mL).

The subject of the next assay is Proteus vulgaris. Put plainly: Antibacterial activity against Proteus vulgaris NCTC 4175 strain.
Conditions: not given
It counts as functional.
For `CC(=O)Nc1cc(C(=O)Nc2cc(C(=O)Nc3cc(C(=O)NCCCN(C)C)n(C)c3)n(C(C)C)c2)n(C)c1`, the lowest concentration to inhibit growth (MIC) was 153 µM (≈ 82.4 µg/mL).

For the next assay, the system named is Klebsiella aerogenes. Description: Antibacterial activity against Klebsiella aerogenes WRL CN 345 strain. It counts as functional, WRL CN 375.
Conditions: not given
Compound `CC(=O)Nc1cc(C(=O)Nc2cc(C(=O)Nc3cc(C(=O)NCCCN(C)C)n(C)c3)n(C(C)C)c2)n(C)c1` registered an MIC of 147 µM (≈ 79.2 µg/mL).

Staying with this assay, now noted: Klebsiella aerogenes, WRL CN 375; read-out: MIC.
In the case of `CC(=O)Nc1cc(C(=O)Nc2cc(C(=O)Nc3cc(C(=O)NCCCN(C)C)n(C)c3)n(C(C)C)c2)n(C)c1`, the MIC came out at 153 µM (≈ 82.4 µg/mL).

Test system in a further assay: not listed separately
Description: Antibacterial activity against Enterobacter cloacae NCTC 10005 strain. It counts as functional.
Conditions: not given
For `Cc1oc(CNC(=O)c2cc(NC(=O)c3cc(NC=O)cn3C)cn2C)nc1C(=O)NCCCN(C)C`, the MIC is listed as 160 µM (not active) (≈ 82 µg/mL).

A further assay relates to Aspergillus niger. Put plainly: Antifungal activity against Aspergillus niger IMI17454 strain. It counts as functional.
Conditions: not given
For `CC(=O)Nc1cc(C(=O)Nc2cc(C(=O)Nc3cc(C(=O)NCCCN(C)C)n(C)c3)n(C(C)C)c2)n(C)c1`, the MIC was 153 µM and 73.5 µM.

The assay is the same for the next values; noted with them: Aspergillus niger; read-out: MIC.
Take `CC(C)CCn1cc(NC(=O)c2cc(NC=O)cn2C)cc1C(=O)Nc1cc(C(=O)NCCCN2CCOCC2)n(C)c1`: the MIC was found to be 70.6 µM (≈ 42 µg/mL).

Consider `Cc1oc(CNC(=O)c2cc(NC(=O)c3cc(NC=O)cn3C)cn2C)nc1C(=O)NCCCN(C)C`, for which the MIC was 160 µM (not active) (≈ 82 µg/mL).
